Measured values reported in ChEMBL document CHEMBL3046615, “Isolation of nematicidal compounds from Tagetes patula L. yellow flowers: structure-activity relationship studies against cyst nematode Heterodera zeae infective stage larvae” (2011).
Activity calls are given as the source filed them. No cut-off for these calls is given here.

Legend:
[1] = tested on: Heterodera zeae; experiment: Nematicidal activity against Heterodera zeae infective stage larvae assessed as nematode mortality at 0.125% under dark conditions measured 48 hr post dose by stereoscopic microscopy; assay type: functional
Method in brief: (§1)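 Freshly hatched H. zeae second-stage juveniles, 100 per Petri plate, three replicates. Samples in MeOH, DMSO or water were tested in glass cavity blocks; petroleum ether samples were dried onto the block and larvae transferred on agar pieces. Percentages are dilutions of 30 mg/mL stocks (extracts/fractions) or 1 mg/mL stocks (pure compounds). Incubated at 28 ± 2 °C in light or dark box; mortality averaged over three replicates.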

[2] = tested on: Heterodera zeae; experiment: Nematicidal activity against Heterodera zeae infective stage larvae assessed as nematode mortality at 0.125% under light conditions measured 48 hr post dose by stereoscopic microscopy; assay type: functional; method in brief: as §1
[3] = tested on: Heterodera zeae; experiment: Nematicidal activity against Heterodera zeae infective stage larvae assessed as nematode mortality at 5% under dark conditions measured 5 to 60 min post dose by stereoscopic microscopy; assay type: functional, organism-based
Method in brief: (§2)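 H. zeae freshly hatched second-stage juveniles, 100 per plate, three replicates, at 28 ± 2 °C under light or in a dark box. Dilutions are % of a stock: 30 mg/mL for extracts/fractions, 1 mg/mL for pure compounds. Methanol-, DMSO- or water-soluble samples were tested in glass cavity blocks. Petroleum ether-soluble samples were air-dried in the block and covered with agar pieces bearing cultured larvae. Mortality was followed over 5–60 min; each value is the mean of three experiments.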

[4] = tested on: Heterodera zeae; experiment: Nematicidal activity against Heterodera zeae infective stage larvae assessed as nematode mortality at 0.125% under light conditions measured 24 hr post dose by stereoscopic microscopy; assay type: functional; method in brief: as §1
[5] = tested on: Heterodera zeae; experiment: Nematicidal activity against Heterodera zeae infective stage larvae assessed as nematode mortality at 1% under dark conditions measured 24 hr post dose by stereoscopic microscopy; assay type: functional; method in brief: as §1
[6] = tested on: Heterodera zeae; experiment: Nematicidal activity against Heterodera zeae infective stage larvae assessed as nematode mortality at 0.25% under dark conditions measured 24 hr post dose by stereoscopic microscopy; assay type: functional; method in brief: as §1
[7] = tested on: Heterodera zeae; experiment: Nematicidal activity against Heterodera zeae infective stage larvae assessed as nematode mortality at 2% under light conditions measured 5 to 60 min post dose by stereoscopic microscopy; assay type: functional, organism-based; method in brief: as §2
[8] = tested on: Heterodera zeae; experiment: Nematicidal activity against Heterodera zeae infective stage larvae assessed as nematode mortality at 1% under light conditions measured 24 hr post dose by stereoscopic microscopy; assay type: functional; method in brief: as §1
[9] = tested on: Heterodera zeae; experiment: Nematicidal activity against Heterodera zeae infective stage larvae assessed as nematode mortality at 0.5% under dark conditions measured 48 hr post dose by stereoscopic microscopy; assay type: functional; method in brief: as §1
[10] = tested on: Heterodera zeae; experiment: Nematicidal activity against Heterodera zeae infective stage larvae assessed as nematode mortality at 1% under dark conditions measured 5 to 60 min post dose by stereoscopic microscopy; assay type: functional, organism-based; method in brief: as §2
[11] = tested on: Heterodera zeae; experiment: Nematicidal activity against Heterodera zeae infective stage larvae assessed as nematode mortality at 0.5% under light conditions measured 24 hr post dose by stereoscopic microscopy; assay type: functional; method in brief: as §1
[12] = tested on: Heterodera zeae; experiment: Nematicidal activity against Heterodera zeae infective stage larvae assessed as nematode mortality at 5% under light conditions measured 5 to 60 min post dose by stereoscopic microscopy; assay type: functional, organism-based; method in brief: as §2
[13] = tested on: Heterodera zeae; experiment: Nematicidal activity against Heterodera zeae infective stage larvae assessed as nematode mortality at 0.25% under light conditions measured 48 hr post dose by stereoscopic microscopy; assay type: functional; method in brief: as §1
[14] = tested on: Heterodera zeae; experiment: Nematicidal activity against Heterodera zeae infective stage larvae assessed as nematode mortality at 0.5% under dark conditions measured 24 hr post dose by stereoscopic microscopy; assay type: functional; method in brief: as §1
[15] = tested on: Heterodera zeae; experiment: Nematicidal activity against Heterodera zeae infective stage larvae assessed as nematode mortality at 2% under dark conditions measured 5 to 60 min post dose by stereoscopic microscopy; assay type: functional, organism-based; method in brief: as §2
[16] = tested on: Heterodera zeae; experiment: Nematicidal activity against Heterodera zeae infective stage larvae assessed as nematode mortality at 0.125% under dark conditions measured 5 to 60 min post dose by stereoscopic microscopy; assay type: functional, organism-based; method in brief: as §2
[17] = tested on: Heterodera zeae; experiment: Nematicidal activity against Heterodera zeae infective stage larvae assessed as nematode mortality at 0.25% under light conditions measured 5 to 60 min post dose by stereoscopic microscopy; assay type: functional, organism-based; method in brief: as §2
[18] = tested on: Heterodera zeae; experiment: Nematicidal activity against Heterodera zeae infective stage larvae assessed as nematode mortality at 0.125% under dark conditions measured 24 hr post dose by stereoscopic microscopy; assay type: functional; method in brief: as §1
[19] = tested on: Heterodera zeae; experiment: Nematicidal activity against Heterodera zeae infective stage larvae assessed as nematode mortality at 0.25% under dark conditions measured 48 hr post dose by stereoscopic microscopy; assay type: functional; method in brief: as §1
[20] = tested on: Heterodera zeae; experiment: Nematicidal activity against Heterodera zeae infective stage larvae assessed as nematode mortality at 0.125% under light conditions measured 5 to 60 min post dose by stereoscopic microscopy; assay type: functional, organism-based; method in brief: as §2
[21] = tested on: Heterodera zeae; experiment: Nematicidal activity against Heterodera zeae infective stage larvae assessed as nematode mortality at 0.5% under dark conditions measured 5 to 60 min post dose by stereoscopic microscopy; assay type: functional, organism-based; method in brief: as §2
[22] = tested on: Heterodera zeae; experiment: Nematicidal activity against Heterodera zeae infective stage larvae assessed as nematode mortality at 1% under light conditions measured 5 to 60 min post dose by stereoscopic microscopy; assay type: functional, organism-based; method in brief: as §2
[23] = tested on: Heterodera zeae; experiment: Nematicidal activity against Heterodera zeae infective stage larvae assessed as nematode mortality at 0.5% under light conditions measured 5 to 60 min post dose by stereoscopic microscopy; assay type: functional, organism-based; method in brief: as §2
[24] = tested on: Heterodera zeae; experiment: Nematicidal activity against Heterodera zeae infective stage larvae assessed as nematode mortality at 0.25% under dark conditions measured 5 to 60 min post dose by stereoscopic microscopy; assay type: functional, organism-based; method in brief: as §2
[25] = tested on: Heterodera zeae; experiment: Nematicidal activity against Heterodera zeae infective stage larvae assessed as nematode mortality at 0.25% under light conditions measured 24 hr post dose by stereoscopic microscopy; assay type: functional; method in brief: as §1
[26] = tested on: Heterodera zeae; experiment: Nematicidal activity against Heterodera zeae infective stage larvae assessed as nematode mortality at 1% under dark conditions measured 48 hr post dose by stereoscopic microscopy; assay type: functional; method in brief: as §1
[27] = tested on: Heterodera zeae; experiment: Nematicidal activity against Heterodera zeae infective stage larvae assessed as nematode mortality at 0.5% under light conditions measured 48 hr post dose by stereoscopic microscopy; assay type: functional; method in brief: as §1
[28] = tested on: Heterodera zeae; experiment: Nematicidal activity against Heterodera zeae infective stage larvae assessed as nematode mortality at 1% under light conditions measured 48 hr post dose by stereoscopic microscopy; assay type: functional; method in brief: as §1
[29] = tested on: Heterodera zeae; experiment: Nematicidal activity against Heterodera zeae infective stage larvae assessed as nematode mortality at 0.25% under dark conditions measured 72 hr post dose by stereoscopic microscopy; assay type: functional; method in brief: as §1
[30] = tested on: Heterodera zeae; experiment: Nematicidal activity against Heterodera zeae infective stage larvae assessed as nematode mortality at 0.125% under dark conditions measured 72 hr post dose by stereoscopic microscopy; assay type: functional; method in brief: as §1

| SMILES | Activity [3] | mortality [4] | mortality [5] | mortality [6] | Activity [7] | mortality [8] | Activity [10] | mortality [11] | Activity [12] | mortality [14] | Activity [15] | Activity [16] | Activity [17] | mortality [18] | Activity [20] | Activity [21] | Activity [22] | Activity [23] | Activity [24] | mortality [25] | other results |
| --- | --- | --- | --- | --- | --- | --- | --- | --- | --- | --- | --- | --- | --- | --- | --- | --- | --- | --- | --- | --- | --- |
| COc1cc(C(=O)O)cc(OC)c1OC [3,4,5-TRIMETHOXYBENZOIC ACID] | inactive | 90% | 100% | 90% | inactive | 100% | inactive | 100% | inactive | 90% | inactive | inactive | inactive | 80% | inactive | inactive | inactive | inactive | inactive | 90% | mortality [1]: 100%; mortality [2]: 100%; mortality [9]: 100%; mortality [13]: 100%; mortality [19]: 100% |
| c1csc(-c2ccc(-c3cccs3)s2)c1 [ALPHA-TERTHIENYL] | inactive | 100% | 100% | 100% | inactive | 100% | inactive | 100% | inactive | 100% | inactive | inactive | inactive | 100% | inactive | inactive | inactive | inactive | inactive | 100% | – |
| O=C(O)c1cc(O)c(O)c(O)c1 [GALLIC ACID] | inactive | 100% | 100% | 100% | inactive | 100% | inactive | 100% | inactive | 100% | inactive | inactive | inactive | 100% | inactive | inactive | inactive | inactive | inactive | 100% | – |
| CCCCC/C=C\C/C=C\CCCCCCCC(=O)O [LINOLEIC ACID] | inactive | 100% | 100% | 100% | inactive | 100% | inactive | 100% | inactive | 100% | inactive | inactive | inactive | 100% | inactive | inactive | inactive | inactive | inactive | 100% | – |
| COC(=O)c1ccc(O)c(O)c1 [METHYL PROTOCATECHUATE] | inactive | 50% | 60% | 10% | inactive | 100% | inactive | 70% | inactive | 20% | inactive | inactive | inactive | 10% | inactive | inactive | inactive | inactive | inactive | 50% | mortality [1]: 100%; mortality [2]: 100%; mortality [26]: 100%; mortality [27]: 100%; mortality [9]: 100%; mortality [13]: 100%; mortality [19]: 100% |
| O=C(O)c1ccc(O)c(O)c1 [PROTOCATECHUIC ACID] | inactive | 50% | 40% | 10% | inactive | 100% | inactive | 50% | inactive | 40% | inactive | inactive | inactive | 10% | inactive | inactive | inactive | inactive | inactive | 50% | mortality [1]: 100%; mortality [2]: 100%; mortality [26]: 100%; mortality [27]: 100%; mortality [9]: 100%; mortality [13]: 100%; mortality [19]: 100% |
| C[C@@H]1O[C@@H](OC[C@H]2O[C@@H](Oc3c(-c4ccc(O)c(O)c4)oc4cc(O)cc(O)c4c3=O)[C@H](O)[C@@H](O)[C@@H]2O)[C@H](O)[C@H](O)[C@H]1O [RUTIN] | inactive | 0% | 100% | 0% | inactive | 100% | inactive | 100% | inactive | 100% | inactive | inactive | inactive | 0% | inactive | inactive | inactive | inactive | inactive | 0% | mortality [1]: 70%; mortality [2]: 100%; mortality [28]: 100%; mortality [27]: 100%; mortality [29]: 70%; mortality [13]: 100%; mortality [30]: 70%; mortality [19]: 70% |
